Laboratory results: ChEMBL document CHEMBL1158343, “Synthesis, antimicrobial and antiviral evaluation of substituted imidazole derivatives” (Eur J Med Chem, 2009)
Converted amounts (≈) assume the structure as drawn.

Legend:
Aspergillus niger = assay: Antimicrobial activity against Aspergillus niger after 7 days by tube dilution method; assay type: functional; settings: 168 h
Outline: (§1)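 Tube dilution in DMSO (stock 100 mg/ml) with serial dilutions; incubation 37 °C for 48 h for C. albicans (other organisms' times truncated in text). MIC read as lowest concentration inhibiting visible growth. Norfloxacin (bacteria) and fluconazole (fungi) as reference drugs.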

Staphylococcus aureus = assay: Antimicrobial activity against Staphylococcus aureus after 24 hrs by tube dilution method; assay type: functional; outline: as §1
Bacillus subtilis = assay: Antimicrobial activity against Bacillus subtilis after 24 hrs by tube dilution method; assay type: functional; outline: as §1
Escherichia coli = assay: Antimicrobial activity against Escherichia coli after 24 hrs by tube dilution method; assay type: functional; outline: as §1
Candida albicans = assay: Antimicrobial activity against Candida albicans after 48 hrs by tube dilution method; assay type: functional; outline: as §1
Sindbis virus = assay: Antiviral activity against Sindbis virus infected in african green monkey Vero cells assessed as reduction in virus-induced cytopathogenicity after 3 days; assay type: functional, organism-based; settings: 72 h
[1] = system: Respiratory syncytial virus; assay: Antiviral activity against RSV infected in human HeLa cells assessed as reduction in virus-induced cytopathogenicity after 3 days; assay type: functional, organism-based; settings: 72 h
Coxsackievirus B4 [2] = assay: Antiviral activity against Coxsackievirus B4 infected in african green monkey Vero cells assessed as reduction in virus-induced cytopathogenicity after 3 days; assay type: functional, organism-based; settings: Enterovirus B, 72 h
Coxsackievirus B4 [3] = assay: Antiviral activity against Coxsackievirus B4 infected in human HeLa cells assessed as reduction in virus-induced cytopathogenicity after 3 days; assay type: functional, organism-based; settings: Enterovirus B, 72 h
Human alphaherpesvirus 2 = assay: Antiviral activity against HSV2 G infected in human HEL cells assessed as reduction in virus-induced cytopathogenicity after 3 days; assay type: functional, organism-based; settings: Human alphaherpesvirus 2, strain G, 72 h
[4] = Cytotoxicity against african green monkey Vero cells assessed as alteration in cell morphology; assay type: cell-based; settings: chlorocebus sabaeus
Outline: (§2)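 Uninfected cell cultures tested in parallel with the CPE-reduction antiviral assay; cells grown to confluency, then serial compound dilutions added and incubated at 37 °C (3 days in the parallel antiviral set-up). Read-out is microscopic examination of morphology; value is the minimum cytotoxic concentration, the lowest causing a microscopically detectable alteration of normal cell morphology.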

Punta Toro virus = assay: Antiviral activity against Punta Toro virus infected in african green monkey Vero cells assessed as reduction in virus-induced cytopathogenicity after 3 days; assay type: functional, organism-based; settings: 72 h
[5] = Cytotoxicity against human HeLa cells assessed as alteration in cell morphology; assay type: cell-based; outline: as §2
[6] = system: Vesicular stomatitis virus; assay: Antiviral activity against VSV infected in human HEL cells assessed as reduction in virus-induced cytopathogenicity after 3 days; assay type: functional, organism-based; settings: 72 h
Human respirovirus 3 = assay: Antiviral activity against Parainfluenza-3 virus infected in african green monkey Vero cells assessed as reduction in virus-induced cytopathogenicity after 3 days; assay type: functional, organism-based; settings: Human respirovirus 3, Vero, 72 h
Human alphaherpesvirus 1 [7] = assay: Antiviral activity against HSV1 KOS infected in human HEL cells assessed as reduction in virus-induced cytopathogenicity after 3 days; assay type: functional, organism-based; settings: Human alphaherpesvirus 1, KOS, 72 h
[8] = system: Mammalian orthoreovirus 1; assay: Antiviral activity against Reovirus 1 infected in african green monkey Vero cells assessed as reduction in virus-induced cytopathogenicity after 3 days; assay type: functional, organism-based; settings: Mammalian orthoreovirus 1, Vero, 72 h
[9] = system: Vesicular stomatitis virus; assay: Antiviral activity against VSV infected in human HeLa cells assessed as reduction in virus-induced cytopathogenicity after 3 days; assay type: functional, organism-based; settings: 72 h
Human alphaherpesvirus 1 [10] = assay: Antiviral activity against thymidine kinase-deficient acyclovir-resistant HSV1 KOS infected in human HEL cells assessed as reduction in virus-induced cytopathogenicity after 3 days; assay type: functional, organism-based; settings: Human alphaherpesvirus 1, KOS, 72 h
[11] = Cytotoxicity against human HEL cells assessed as alteration in cell morphology; assay type: cell-based; outline: as §2

Structure (SMILES)	MFC (Aspergillus niger)	MIC (Aspergillus niger)	MBC (Staphylococcus aureus)	MIC (Staphylococcus aureus)	MBC (Bacillus subtilis)	MIC (Bacillus subtilis)	MBC (Escherichia coli)	MIC (Escherichia coli)	MFC (Candida albicans)	MIC (Candida albicans)	EC50 (Sindbis virus)	EC50 [1]	EC50 (Coxsackievirus B4 [2])	EC50 (Coxsackievirus B4 [3])	EC50 (Human alphaherpesvirus 2)	MCC [4]	EC50 (Punta Toro virus)	MCC [5]	EC50 [6]	EC50 (Human respirovirus 3)	other results
O=[N+]([O-])c1cccc(-c2ncc[nH]2)c1	264 µM (≈ 49.9 µg/mL)	33 µM (≈ 6.24 µg/mL)	33 µM (≈ 6.24 µg/mL)	4 µM (≈ 0.757 µg/mL)	33 µM (≈ 6.24 µg/mL)	4 µM (≈ 0.757 µg/mL)	33 µM (≈ 6.24 µg/mL)	4 µM (≈ 0.757 µg/mL)	264 µM (≈ 49.9 µg/mL)	33 µM (≈ 6.24 µg/mL)											
Cc1cccc(-c2ncc[nH]2)c1C	144 µM (≈ 24.8 µg/mL)	17 µM (≈ 2.93 µg/mL)	36 µM (≈ 6.2 µg/mL)	4 µM (≈ 0.689 µg/mL)	36 µM (≈ 6.2 µg/mL)	4 µM (≈ 0.689 µg/mL)	36 µM (≈ 6.2 µg/mL)	4 µM (≈ 0.689 µg/mL)	289 µM (≈ 49.8 µg/mL)	72 µM (≈ 12.4 µg/mL)											
O=C(c1ccc([N+](=O)[O-])cc1)n1ccnc1-c1ccccc1[N+](=O)[O-]	73 µM (≈ 24.7 µg/mL)	4 µM (≈ 1.35 µg/mL)	295 µM (≈ 99.8 µg/mL)	36 µM (≈ 12.2 µg/mL)	295 µM (≈ 99.8 µg/mL)	36 µM (≈ 12.2 µg/mL)	295 µM (≈ 99.8 µg/mL)	36 µM (≈ 12.2 µg/mL)	295 µM (≈ 99.8 µg/mL)	36 µM (≈ 12.2 µg/mL)	> 100 µg/mL	> 100 µg/mL	> 100 µg/mL	> 100 µg/mL	> 100 µg/mL	> 100 µg/mL	> 100 µg/mL	> 100 µg/mL	> 100 µg/mL	> 100 µg/mL	EC50 (Human alphaherpesvirus 1 [7]): > 100 µg/mL; EC50 [8]: > 100 µg/mL; EC50 [9]: > 100 µg/mL; EC50 (Human alphaherpesvirus 1 [10]): > 100 µg/mL; MCC [11]: > 100 µg/mL
O=C(O)c1ccccc1-c1nccn1C(=O)c1ccc([N+](=O)[O-])cc1	148 µM (≈ 49.9 µg/mL)	9 µM (≈ 3.04 µg/mL)	18 µM (≈ 6.07 µg/mL)	2 µM (≈ 0.675 µg/mL)	18 µM (≈ 6.07 µg/mL)	2 µM (≈ 0.675 µg/mL)	18 µM (≈ 6.07 µg/mL)	2 µM (≈ 0.675 µg/mL)	256 µM (≈ 86.3 µg/mL)	18 µM (≈ 6.07 µg/mL)	> 100 µg/mL	> 100 µg/mL	> 100 µg/mL	> 100 µg/mL	> 100 µg/mL	> 100 µg/mL	> 100 µg/mL	> 100 µg/mL	> 100 µg/mL	> 100 µg/mL	EC50 (Human alphaherpesvirus 1 [7]): > 100 µg/mL; EC50 [8]: > 100 µg/mL; EC50 [9]: > 100 µg/mL; EC50 (Human alphaherpesvirus 1 [10]): > 100 µg/mL; MCC [11]: > 100 µg/mL
Clc1ccc(-c2ncc[nH]2)cc1	561 µM (≈ 100 µg/mL)	702 µM (≈ 125 µg/mL)	35 µM (≈ 6.25 µg/mL)	4 µM (≈ 0.714 µg/mL)	702 µM (≈ 125 µg/mL)	8 µM (≈ 1.43 µg/mL)	702 µM (≈ 125 µg/mL)	8 µM (≈ 1.43 µg/mL)	280 µM (≈ 50 µg/mL)	35 µM (≈ 6.25 µg/mL)											
Brc1ccc(-c2ncc[nH]2)cc1	112 µM (≈ 25 µg/mL)	14 µM (≈ 3.12 µg/mL)	28 µM (≈ 6.25 µg/mL)	3 µM (≈ 0.669 µg/mL)	28 µM (≈ 6.25 µg/mL)	3 µM (≈ 0.669 µg/mL)	28 µM (≈ 6.25 µg/mL)	3 µM (≈ 0.669 µg/mL)	224 µM (≈ 50 µg/mL)	28 µM (≈ 6.25 µg/mL)											
Clc1cccc(-c2ncc[nH]2)c1	280 µM (≈ 50 µg/mL)	35 µM (≈ 6.25 µg/mL)	35 µM (≈ 6.25 µg/mL)	4 µM (≈ 0.714 µg/mL)	140 µM (≈ 25 µg/mL)	17 µM (≈ 3.04 µg/mL)	561 µM (≈ 100 µg/mL)	702 µM (≈ 125 µg/mL)	280 µM (≈ 50 µg/mL)	35 µM (≈ 6.25 µg/mL)											
O=C(O)c1ccccc1-c1ncc[nH]1	265 µM (≈ 49.9 µg/mL)	33 µM (≈ 6.21 µg/mL)	531 µM (≈ 99.9 µg/mL)	4 µM (≈ 0.753 µg/mL)	33 µM (≈ 6.21 µg/mL)	4 µM (≈ 0.753 µg/mL)	265 µM (≈ 49.9 µg/mL)	4 µM (≈ 0.753 µg/mL)	526 µM (≈ 99 µg/mL)	66 µM (≈ 12.4 µg/mL)											
O=C(c1ccc([N+](=O)[O-])cc1)n1ccnc1-c1ccc(Cl)cc1	76 µM (≈ 24.9 µg/mL)	4 µM (≈ 1.31 µg/mL)	152 µM (≈ 49.8 µg/mL)	38 µM (≈ 12.5 µg/mL)	305 µM (≈ 100 µg/mL)	19 µM (≈ 6.23 µg/mL)	305 µM (≈ 100 µg/mL)	38 µM (≈ 12.5 µg/mL)	152 µM (≈ 49.8 µg/mL)	19 µM (≈ 6.23 µg/mL)	> 100 µg/mL	> 100 µg/mL	> 100 µg/mL	45 µg/mL (≈ 137 µM)	> 100 µg/mL	> 100 µg/mL	> 100 µg/mL	> 100 µg/mL	> 100 µg/mL	> 100 µg/mL	EC50 (Human alphaherpesvirus 1 [7]): > 100 µg/mL; EC50 [8]: > 100 µg/mL; EC50 [9]: > 100 µg/mL; EC50 (Human alphaherpesvirus 1 [10]): > 100 µg/mL; MCC [11]: > 100 µg/mL
O=[N+]([O-])c1ccccc1-c1ncc[nH]1	264 µM (≈ 49.9 µg/mL)	33 µM (≈ 6.24 µg/mL)	33 µM (≈ 6.24 µg/mL)	4 µM (≈ 0.757 µg/mL)	33 µM (≈ 6.24 µg/mL)	4 µM (≈ 0.757 µg/mL)	33 µM (≈ 6.24 µg/mL)	4 µM (≈ 0.757 µg/mL)	264 µM (≈ 49.9 µg/mL)	33 µM (≈ 6.24 µg/mL)											
O=C(c1ccc([N+](=O)[O-])cc1)n1ccnc1-c1ccccc1Cl	76 µM (≈ 24.9 µg/mL)	9 µM (≈ 2.95 µg/mL)	19 µM (≈ 6.23 µg/mL)	2 µM (≈ 0.655 µg/mL)	19 µM (≈ 6.23 µg/mL)	2 µM (≈ 0.655 µg/mL)	19 µM (≈ 6.23 µg/mL)	2 µM (≈ 0.655 µg/mL)	152 µM (≈ 49.8 µg/mL)	38 µM (≈ 12.5 µg/mL)	> 100 µg/mL	> 100 µg/mL	> 100 µg/mL	> 100 µg/mL	> 100 µg/mL	> 100 µg/mL	> 100 µg/mL	> 100 µg/mL	> 100 µg/mL	> 100 µg/mL	EC50 (Human alphaherpesvirus 1 [7]): > 100 µg/mL; EC50 [8]: > 100 µg/mL; EC50 [9]: > 100 µg/mL; EC50 (Human alphaherpesvirus 1 [10]): > 100 µg/mL; MCC [11]: > 100 µg/mL
